The source of these data is article PMC9989235 (Iranian Journal of Medical Sciences, 2023).

A short description of assay [1]: DPPH radical scavenging assay. The following applies: mean±SD. The gist of the method: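 Test compound in methanol at 50, 75 and 100 was added to 0.005% (w/v) DPPH in methanol. Incubation was 45 min at room temperature, with absorbance read at 517 nm against a blank. Inhibition (%) = [(controlA − sampleA)/[…]]×100, where the control held all reagents except the test compound. Triplicate runs; IC50 taken from a fitted line to the plot.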
A general note: DPPH is a stable violet radical that fades when it is reduced.

For assay [2], the system named is selected bacteria strains. Put plainly: Disc diffusion method, overall statements on the selected bacteria strains. The following applies: selected Gram-positive and Gram-negative strains, inhibition zones. The class given is cell-based. Put shortly: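 Clinical isolates from Kirkuk Hospital were cultured on agar in Petri dishes. Test compound was dissolved in DMSO at 60 µg/mL, with DMSO alone tested alongside. Plates were incubated 24 h at 37 °C, pH 7.4±0.2. Inhibition-zone diameter around the disc was scored: − none; + 10–15 mm; ++ 15–20 mm; +++ ≥20 mm.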
(Agar diffusion results depend on both activity and mobility in agar.)

Another assay deals with Giardia intestinalis. Nature of the assay: In vitro bioassay of antigiardial activity. The assay is classed as cell-based. The conditions noted are these: Giardia duodenalis, read-out: Antigiardial activity, IC50, Giardia intestinalis.

Consider `O=C1O[C@H]([C@@H](O)CO)C(O)=C1O` [Ascorbic acid], for which the “DPPH radical scavenging, inhibition at 50 µg/mL” value in assay [1] (compound concentration 50 µg/mL, 45 min, 517 nm) was 78.01±0.75%. The “DPPH radical scavenging, inhibition at 75 µg/mL” value in assay [1] (compound concentration 75 µg/mL, 45 min, 517 nm) is given as 81.01±0.85%. Moreover, the “DPPH radical scavenging, inhibition at 100 µg/mL” value in assay [1] (compound concentration 100 µg/mL, 45 min, 517 nm) worked out at 84.21±0.41%.
For the compound `Cc1ncc([N+](=O)[O-])n1CCO` [Metronidazole], in assay [1] (fitted line to a plot, triplicate), the “DPPH radical scavenging, IC50” value is given as “ns (No scavenging activity)”. Besides, the “antibacterial activity (in words)” value in assay [2] is recorded as “no antibacterial activity”. Also, the IC50 in the assay on Giardia intestinalis came out at 3.71 ± 0.27 µM.

One may read the IC50 as the concentration that gives 50% inhibition.
